The text below walks through data of ChEMBL document CHEMBL1127659, “In vitro and in vivo activities of reduced-size antagonists of luteinizing hormone-releasing hormone” (J Med Chem, 1994).

Assay [1] is filed under the species Rattus norvegicus. Briefly: In vitro antagonistic potency against release of luteinizing hormone (LH) from cultured rat pituitary cells. Particulars: Pituitary gland cell, read-out: pA2 (converted). In kind it is functional. The essentials:
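Cultured rat pituitary cells, agonist-stimulated LH release. pA2 is the negative log of the antagonist concentration that makes a 2-fold higher agonist concentration necessary to release LH. Compounds tested as TFA salts.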

The species entered for assay [2] is Rattus norvegicus. Description: Percentage suppression of the LH in castrated rat after 2 hr of doing.
For assay [3], the species on record is Rattus norvegicus. Description: Effective dose required for maximal release of histamine from rat peritoneal mast cells. In kind it is functional. The settings on record: read-out: ED50 (the source's name). An outline of the steps: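 Rat peritoneal mast cells; histamine release measured. ED50 is the antagonist dose giving 50% of maximal histamine release, in micrograms per milliliter. All compounds tested as TFA salts.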

≈ marks a conversion by molar mass, not a printed value. Where a SMILES comes first, the peptide text is derived from it. [ ]: non-standard residue; d: D form. The star is where a group is joined. Propanoyl(3-(4-F-phenyl)) = O=C(CCc1ccc(F)cc1)*; Propanoyl(3-(4-Cl-Ph)) = O=C(CCc1ccc(Cl)cc1)*; dPhe(4-Cl) = N[C@H](Cc1ccc(Cl)cc1)C(=O)O; Desaminotyrosyl = O=C(CCc1ccc(O)cc1)*; d1Nal = N[C@H](Cc1cccc2ccccc12)C(=O)O; d2Nal = N[C@H](Cc1ccc2ccccc2c1)C(=O)O; Lys(iPr) = CC(C)NCCCC[C@H](N)C(=O)O; NMeY = CN[C@@H](Cc1ccc(O)cc1)C(=O)O; d3Pal = N[C@H](Cc1cccnc1)C(=O)O; Nicotinoyl = O=C(c1cccnc1)*; X1 = O=C(Cc1ccc(O)cc1)*

For `CCNC(=O)[C@@H]1CCCN1C(=O)[C@H](CCCN=C(N)N)NC(=O)[C@H](CC(C)C)NC(=O)[C@@H](Cc1c[nH]c2ccccc12)NC(=O)[C@H](Cc1ccc(O)cc1)NC(=O)[C@H](CO)NC(=O)[C@@H](Cc1c[nH]c2ccccc12)NC(=O)c1cc2cc(F)ccc2[nH]1`, the Kb in the assay listed under Rattus norvegicus [1] was 41.7 nM.

On to `CCNC(=O)[C@@H]1CCCN1C(=O)[C@H](CCCN=C(N)N)NC(=O)[C@H](CC(C)C)NC(=O)[C@@H](Cc1c[nH]c2ccccc12)NC(=O)[C@H](Cc1ccc(O)cc1)N(C)C(=O)[C@H](CO)NC(=O)[C@@H](Cc1cccc2ccccc12)NC(=O)CCc1ccc(F)cc1`, for which the Kb in the assay filed under Rattus norvegicus [1] was 0.00562 nM.

`CCNC(=O)[C@@H]1CCCN1C(=O)[C@H](CCCN=C(N)N)NC(=O)[C@H](CC(C)C)NC(=O)[C@@H](Cc1c[nH]c2ccccc12)NC(=O)[C@H](Cc1ccc(O)cc1)NC(=O)[C@H](CO)NC(=O)[C@@H](Cc1c[nH]c2ccccc12)NC(=O)CCc1ccc(F)cc1` [listing 1 of 2 here]: the Kb in the assay filed under Rattus norvegicus [1] is 0.0389 nM.

On to `CCNC(=O)[C@@H]1CCCN1C(=O)[C@H](CCCN=C(N)N)NC(=O)[C@H](CC(C)C)NC(=O)[C@@H](Cc1c[nH]c2ccccc12)NC(=O)[C@H](Cc1ccc(O)cc1)NC(=O)[C@H](CO)NC(=O)[C@@H](Cc1c[nH]c2ccccc12)NC(=O)CCc1ccc(F)cc1` [listing 2 of 2 here], for which the Supression in the assay listed under Rattus norvegicus [2] was found to be 88%.

Consider `CCNC(=O)[C@@H]1CCCN1C(=O)[C@H](CCCN=C(N)N)NC(=O)[C@H](CC(C)C)NC(=O)[C@@H](Cc1ccc(O)cc1)NC(=O)[C@H](Cc1ccc(O)cc1)NC(=O)[C@H](CO)NC(=O)[C@H](Cc1c[nH]c2ccccc12)NC(=O)CCc1ccc(F)cc1`, for which the Kb in the assay listed under Rattus norvegicus [1] is 12.6 nM.

Consider `CCNC(=O)[C@@H]1CCCN1C(=O)[C@H](CCCN=C(N)N)NC(=O)[C@H](CC(C)C)NC(=O)[C@@H](Cc1ccc(O)cc1)NC(=O)[C@H](Cc1ccc(O)cc1)NC(=O)[C@H](CO)NC(=O)[C@@H](Cc1c[nH]c2ccccc12)NC(=O)CCc1ccc(F)cc1`, for which the Kb in the assay filed under Rattus norvegicus [1] was 0.0316 nM.

For the compound `CCNC(=O)[C@@H]1CCCN1C(=O)[C@H](CCCN=C(N)N)NC(=O)[C@H](CC(C)C)NC(=O)[C@@H](Cc1c[nH]c2ccccc12)NC(=O)[C@H](Cc1ccc(O)cc1)NC(=O)[C@H](CO)NC(=O)[C@@H](Cc1cccc2ccccc12)NC(=O)CCc1ccc(F)cc1`, in the assay filed under Rattus norvegicus [1], the Kb is 0.00708 nM.

For the compound `CCNC(=O)[C@@H]1CCCN1C(=O)[C@H](CCCN=C(N)N)NC(=O)[C@H](CC(C)C)NC(=O)[C@@H](Cc1c[nH]c2ccccc12)NC(=O)[C@H](Cc1ccc(O)cc1)NC(=O)[C@H](CO)NC(=O)[C@H](Cc1c[nH]c2ccccc12)NC(=O)c1cc2ccccc2[nH]1`, the Kb in the assay listed under Rattus norvegicus [1] is 17.8 nM.

Consider `CCNC(=O)[C@@H]1CCCN1C(=O)[C@H](CCCN=C(N)N)NC(=O)[C@H](CC(C)C)NC(=O)[C@@H](CCCCNC(=O)c1cccnc1)NC(=O)[C@H](Cc1ccc(O)cc1)N(C)C(=O)[C@H](CO)NC(=O)[C@@H](Cc1c[nH]c2ccccc12)NC(=O)CCc1ccc(F)cc1`, for which, in the assay filed under Rattus norvegicus [3], the EC50 was below 0.1 µg/mL. In the assay filed under Rattus norvegicus [2], this compound gave a Supression of 90%.

On to `CCNC(=O)[C@@H]1CCCN1C(=O)[C@H](CCCN=C(N)N)NC(=O)[C@H](CC(C)C)NC(=O)[C@@H](CCCCNC(=O)c1cccnc1)NC(=O)[C@H](Cc1ccc(O)cc1)N(C)C(=O)[C@H](CO)NC(=O)[C@@H](Cc1c[nH]c2ccccc12)NC(=O)CCc1ccc(F)cc1F`, for which the Kb in the assay filed under Rattus norvegicus [1] was 0.00891 nM.

As for `CCNC(=O)[C@@H]1CCCN1C(=O)[C@H](CCCN=C(N)N)NC(=O)[C@H](CC(C)C)NC(=O)[C@@H](Cc1c[nH]c2ccccc12)NC(=O)[C@H](Cc1ccc(O)cc1)NC(=O)[C@H](CO)NC(=O)[C@@H](Cc1c[nH]c2ccccc12)NC(=O)CCc1ccc(F)cc1F`, the Kb in the assay listed under Rattus norvegicus [1] is 0.0141 nM.

With `CCNC(=O)[C@@H]1CCCN1C(=O)[C@H](CCCN=C(N)N)NC(=O)[C@H](CC(C)C)NC(=O)[C@@H](Cc1c[nH]c2ccccc12)NC(=O)[C@H](Cc1ccc(O)cc1)NC(=O)[C@H](CO)NC(=O)[C@H](Cc1c[nH]c2ccccc12)NC(=O)CCc1cccc(F)c1`, the Kb in the assay listed under Rattus norvegicus [1] is 0.891 nM.

In the case of `CCNC(=O)[C@@H]1CCCN1C(=O)[C@H](CCCN=C(N)N)NC(=O)[C@H](CC(C)C)NC(=O)[C@@H](Cc1c[nH]c2ccccc12)NC(=O)[C@H](Cc1ccc(O)cc1)NC(=O)[C@H](CO)NC(=O)[C@H](Cc1c[nH]c2ccccc12)NC(=O)CCc1ccccc1F`, the Kb in the assay filed under Rattus norvegicus [1] was 0.447 nM.

As for `CCNC(=O)[C@@H]1CCCN1C(=O)[C@H](CCCN=C(N)N)NC(=O)[C@H](CC(C)C)NC(=O)[C@@H](Cc1c[nH]c2ccccc12)NC(=O)[C@H](Cc1ccc(O)cc1)NC(=O)[C@H](CO)NC(=O)[C@@H](Cc1c[nH]c2ccccc12)NC(=O)Cc1ccc(C(F)(F)F)cc1`, the Kb in the assay listed under Rattus norvegicus [1] was 2.63 nM.

Take `CC(C)C[C@H](NC(=O)[C@@H](CCCCNC(=O)c1cccnc1)NC(=O)[C@H](Cc1ccc(O)cc1)N(C)C(=O)[C@H](CO)NC(=O)[C@@H](Cc1cccc2ccccc12)NC(=O)CCc1ccc(F)cc1)C(=O)N[C@@H](CCCCNC(C)C)C(=O)N1CCC[C@H]1C(=O)O`: in the assay listed under Rattus norvegicus [1], the Kb is 7.76 nM.

As for `CCNC(=O)[C@@H]1CCCN1C(=O)[C@H](CCCN=C(N)N)NC(=O)[C@H](CC(C)C)NC(=O)[C@@H](Cc1c[nH]c2ccccc12)NC(=O)[C@H](Cc1ccc(O)cc1)NC(=O)[C@H](CO)NC(=O)[C@@H](Cc1ccc(O)cc1)NC(=O)CCc1ccc(F)cc1`, the Kb in the assay filed under Rattus norvegicus [1] was 0.219 nM.

Take `CCNC(=O)[C@@H]1CCCN1C(=O)[C@H](CCCN=C(N)N)NC(=O)[C@H](CC(C)C)NC(=O)[C@@H](Cc1c[nH]c2ccccc12)NC(=O)[C@H](Cc1ccc(O)cc1)NC(=O)[C@H](CO)NC(=O)[C@H](Cc1c[nH]c2ccccc12)NC(=O)CCc1ccc(Cl)cc1`: the Kb in the assay listed under Rattus norvegicus [1] was 0.126 nM.

Take `CCNC(=O)[C@@H]1CCCN1C(=O)[C@H](CCCN=C(N)N)NC(=O)[C@H](CC(C)C)NC(=O)[C@@H](Cc1c[nH]c2ccccc12)NC(=O)[C@H](Cc1ccc(O)cc1)NC(=O)[C@H](CO)NC(=O)[C@H](Cc1c[nH]c2ccccc12)NC(=O)CCc1ccc(F)cc1`: the Kb in the assay filed under Rattus norvegicus [1] is 0.589 nM.

Consider `CCNC(=O)[C@@H]1CCCN1C(=O)[C@H](CCCCNC(C)C)NC(=O)[C@H](CC(C)C)NC(=O)[C@@H](CCCCNC(=O)c1cccnc1)NC(=O)[C@H](Cc1ccc(O)cc1)N(C)C(=O)[C@H](CO)NC(=O)[C@@H](Cc1cccc2ccccc12)NC(=O)CCc1ccc(F)cc1`, for which, in the assay listed under Rattus norvegicus [1], the Kb was 0.00372 nM.

Take `CCNC(=O)[C@@H]1CCCN1C(=O)[C@H](CCCN=C(N)N)NC(=O)[C@H](CC(C)C)NC(=O)[C@@H](Cc1c[nH]c2ccccc12)NC(=O)[C@H](Cc1ccc(O)cc1)NC(=O)[C@@H]1CCCN1C(=O)[C@@H](Cc1c[nH]c2ccccc12)NC(=O)CCc1ccc(F)cc1`: the Kb in the assay listed under Rattus norvegicus [1] is 21.4 nM.

For the compound `CCNC(=O)[C@@H]1CCCN1C(=O)[C@H](CCCN=C(N)N)NC(=O)[C@H](CC(C)C)NC(=O)[C@@H](Cc1c[nH]c2ccccc12)NC(=O)[C@H](Cc1ccc(O)cc1)N(C)C(=O)[C@H](CO)NC(=O)[C@@H](Cc1c[nH]c2ccccc12)NC(=O)CCc1ccc(F)cc1`, the Kb in the assay filed under Rattus norvegicus [1] was 0.00708 nM.

Regarding `CC(=O)N[C@H](Cc1ccc2ccccc2c1)C(=O)N[C@H](Cc1ccc(Cl)cc1)C(=O)N[C@H](Cc1cccnc1)C(=O)N[C@@H](CO)C(=O)N(C)[C@@H](Cc1ccc(O)cc1)C(=O)N[C@H](CCCCNC(=O)c1cccnc1)C(=O)N[C@@H](CC(C)C)C(=O)N[C@@H](CCCCNC(C)C)C(=O)N1CCC[C@H]1C(=O)N[C@H](C)C(N)=O` (Ac-[d2Nal][dPhe(4-Cl)][d3Pal]S[NMeY][dK](Nicotinoyl)L[Lys(iPr)]P[dA]-NH2), in the assay listed under Rattus norvegicus [3], the EC50 came out at 10 µg/mL (≈ 6.51 µM).

For `CCNC(=O)[C@@H]1CCCN1C(=O)[C@H](CCCN=C(N)N)NC(=O)[C@H](CC(C)C)NC(=O)[C@@H](Cc1c[nH]c2ccccc12)NC(=O)[C@H](Cc1ccc(O)cc1)NC(=O)[C@H](CO)NC(=O)[C@H](Cc1c[nH]c2ccccc12)NC(=O)CCc1ccc(O)cc1` (Desaminotyrosyl-WSY[dW]LRP-NHEt), the Kb in the assay filed under Rattus norvegicus [1] is 15.5 nM.

For the compound `CCNC(=O)[C@@H]1CCCN1C(=O)[C@H](CCCN=C(N)N)NC(=O)[C@H](CC(C)C)NC(=O)[C@@H](Cc1c[nH]c2ccccc12)NC(=O)[C@H](Cc1ccc(O)cc1)NC(=O)[C@H](CO)NC(=O)[C@H](Cc1c[nH]c2ccccc12)NC(=O)Cc1ccc(O)cc1` (X1-WSY[dW]LRP-NHEt), the Kb in the assay filed under Rattus norvegicus [1] is 44.7 nM.

On to `CCNC(=O)[C@@H]1CCCN1C(=O)[C@H](CCCN=C(N)N)NC(=O)[C@H](CC(C)C)NC(=O)[C@@H](Cc1c[nH]c2ccccc12)NC(=O)[C@H](Cc1ccc(O)cc1)NC(=O)[C@H](CO)NC(=O)[C@H](Cc1ccc(O)cc1)NC(=O)CCc1ccc(Cl)cc1` ({Propanoyl(3-(4-Cl-Ph))}-YSY[dW]LRP-NHEt), for which, in the assay filed under Rattus norvegicus [1], the Kb is 0.851 nM.

Consider `CCNC(=O)[C@@H]1CCCN1C(=O)[C@H](CCCN=C(N)N)NC(=O)[C@H](CC(C)C)NC(=O)[C@@H](Cc1c[nH]c2ccccc12)NC(=O)[C@H](Cc1ccc(O)cc1)NC(=O)[C@H](CO)NC(=O)[C@@H](Cc1ccc(O)cc1)NC(=O)CCc1ccc(Cl)cc1` ({Propanoyl(3-(4-Cl-Ph))}-[dY]SY[dW]LRP-NHEt), for which, in the assay listed under Rattus norvegicus [1], the Kb was 0.0832 nM.

Consider `CC(C)C[C@H](NC(=O)[C@@H](CCCCNC(=O)c1cccnc1)NC(=O)[C@H](Cc1ccc(O)cc1)N(C)C(=O)[C@H](CO)NC(=O)[C@@H](Cc1cccc2ccccc12)NC(=O)CCc1ccc(F)cc1)C(=O)N[C@@H](CCCCNC(C)C)C(=O)N1CCC[C@H]1C(=O)N[C@H](C)C(N)=O` ({Propanoyl(3-(4-F-phenyl))}-[d1Nal]S[NMeY][dK](Nicotinoyl)L[Lys(iPr)]P[dA]-NH2) [listing 1 of 2 here], for which the Kb in the assay filed under Rattus norvegicus [1] is 0.00741 nM.

On to `CC(C)C[C@H](NC(=O)[C@@H](CCCCNC(=O)c1cccnc1)NC(=O)[C@H](Cc1ccc(O)cc1)N(C)C(=O)[C@H](CO)NC(=O)[C@@H](Cc1cccc2ccccc12)NC(=O)CCc1ccc(F)cc1)C(=O)N[C@@H](CCCCNC(C)C)C(=O)N1CCC[C@H]1C(=O)N[C@H](C)C(N)=O` ({Propanoyl(3-(4-F-phenyl))}-[d1Nal]S[NMeY][dK](Nicotinoyl)L[Lys(iPr)]P[dA]-NH2) [listing 2 of 2 here], for which the EC50 in the assay filed under Rattus norvegicus [3] came to 10.3 µg/mL (≈ 7.84 µM).
